Screens as filed in PubChem BioAssay.
MrgX1 agonist – activates human MrgX1 receptor signaling | Q96LB2 | MrgX1-HEK293 cells, Fluo-4 calcium fluorescence, agonist mode; active compounds read high | B-score at 10 µM | AID 588627 | 310,000 compounds, 0.44% hits;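 active = calcium response B-score plate-corrected fluorescence ratio at least 3 library SD, with starting fluorescence B-score inside 5 SD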
Target sequence (Q96LB2 whole entry, looked up): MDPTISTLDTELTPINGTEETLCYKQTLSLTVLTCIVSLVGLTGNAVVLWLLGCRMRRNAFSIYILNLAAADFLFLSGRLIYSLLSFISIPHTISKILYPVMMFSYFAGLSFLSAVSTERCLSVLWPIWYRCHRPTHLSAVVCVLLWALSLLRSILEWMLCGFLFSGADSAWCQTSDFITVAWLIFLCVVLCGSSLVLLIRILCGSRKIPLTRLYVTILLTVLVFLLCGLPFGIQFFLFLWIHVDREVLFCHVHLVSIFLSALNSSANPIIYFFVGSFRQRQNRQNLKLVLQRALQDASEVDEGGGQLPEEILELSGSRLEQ
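Material: MrgX1-expressing HEK293 cells; input: 15,000 cells per well; doses: test compound given as first of three sequential additions; schedule: overnight plating before 1 h dye loading; technique: Fluo-4 NW calcium-flux fluorescence, kinetic read; evaluation: baseline-normalised fluorescence change ratio, B-scored; control set: plate-wise positive and negative controls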
MrgX1 allo act – human MrgX1 positive allosteric modulation, primary screen. 310,000 compounds, 0.63% hits. MrgX1-HEK293, Fluo-4 calcium flux, FDSS; active compounds read high. B-score at 10 µM. Q96LB2;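 active = plate-corrected calcium response at least 3 library SD above typical, normal starting fluorescence, not activating the receptor alone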;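 note: compound read alongside a low EC10 to EC30 dose of BAM8-22 agonist; peak minus trough fluorescence over baseline measured at the second addition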
RGS4 pot – RGS4 potentiation or activation; B-score at 10 µM; 310,000 compounds, 0.92% hits; HEK293 M3R/inducible RGS4, carbachol calcium flux Fluo4; active compounds read low;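 active = B-score of the integrated calcium signal more than 4 SD below the library mean, with starting fluorescence not abnormally high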;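 note: negative B-score means reduced calcium response which marks RGS4 activation or potentiation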
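System – HEK293 FlpIn-TREx cells, stable M3R, doxycycline-inducible RGS4 · Reagent – ECmax carbachol challenge · Times – compound preincubation 20 min at room temperature before agonist · Technique – Fluo4 fluorescence kinetic imaging of calcium · Measure – B score of integrated Fluo4 ratio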
MrgX1 antagonist – antagonists of human MrgX1 receptor. Q96LB2. MRGX1-HEK293 calcium flux, Fluo-4, BAM8-22 antagonism; active compounds read low. B-score at 10 µM. 310,000 compounds, 1.3% hits. AID 588676;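 active = calcium-response B-score plate-corrected more than 3 library SD below zero, starting fluorescence within 5 deviations, no agonist response on first addition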;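 note: peak minus trough fluorescence over baseline after final BAM8-22 challenge near maximal dose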
RGS4 block – inhibitors of human RGS4. AID 463165. HEK293 M3R/RGS4 inducible, Fluo-4 calcium flux; active compounds read high; triggered by carbachol at its EC20. 310,000 compounds, 0.45% hits. B-score at 10 µM. P49798;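 active = B-score, a plate-corrected calcium signal, over three deviations above library mean, with baseline fluorescence within five deviations of library mean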;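 note: RGS4 expression induced by doxycycline in cells with stable M3 receptor; B-score is computed from the integrated fluorescence ratio over baseline after carbachol; higher B-score means a larger calcium signal and so more RGS4 inhibition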
Target sequence (P49798 whole entry, looked up): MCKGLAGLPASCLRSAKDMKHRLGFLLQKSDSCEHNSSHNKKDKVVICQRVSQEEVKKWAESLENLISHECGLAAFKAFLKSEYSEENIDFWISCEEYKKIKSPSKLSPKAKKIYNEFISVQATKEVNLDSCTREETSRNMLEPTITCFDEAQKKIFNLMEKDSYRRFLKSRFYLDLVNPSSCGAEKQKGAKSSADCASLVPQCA
Hits are given with their value; i = inactive; nt = no result shown; ! = not active in a repeat. Shown are actives, neighbours in structure and some others; about 3.5% of the full set was active somewhere.

SMILES	MrgX1 agonist	MrgX1 allo act	RGS4 pot	MrgX1 antagonist	RGS4 block
COc1cc2ccccc2cc1C(=O)Nc1sc2c(c1C(N)=O)CCN(C(C)C)C2	i	i	-7.5	i	i
COc1ccc(NC(=O)COC(=O)c2ccc(O)cc2)c([N+](=O)[O-])c1	i	i	i	-5.5	i
CN1CCN(CC#CCn2c3ccccc3c3ccccc32)CC1	i	i	-7.1	i	i
N#CCc1nnc2n1-c1ccccc1CCC2	i	i	i	i	i
O=C(c1cc(COc2ccc(F)cc2Cl)on1)N1CC[C@@H]2CCCC[C@H]2C1	i	i	i	i	i
OCCC1CN(Cc2cc3c(cc2Cl)OCO3)CCN1C1CCCC1 (centres undefined)	i	i	i	i	i
CCCN1C2CCCC1CC(NC(=O)NC1CCCCC1)C2 (centres undefined)	i	i	i	i	i
Cc1cc(-c2ccccc2)nc2cc(C(=O)N(Cc3ccccc3)Cc3ccccc3)nn12	i	i	-7.9	i	i
COc1ccccc1C(=O)NCCC(=O)NCC(c1ccc(F)cc1)N1CCOCC1 (centres undefined)	i	i	i	i	i
CCOC(=O)c1c(-c2cccc([N+](=O)[O-])c2)csc1NC(=O)C1CCCCC1	i	i	-9.2	i	i
Cc1nnc2n(c1=O)C(CS(=O)(=O)c1ccccc1)CS2 (centres undefined)	i	i	i	i	i
COC(=O)C1=NN(C(=O)c2ccc(C)cc2)C(O)(c2ccc(Cl)cc2)C1 (centres undefined)	67	i	i	i	i
Cc1cccc(C)c1-n1cccc1/C=C1/C(=N)N2C(=NC1=O)SN=C2S(C)(=O)=O	i	i	-7.9	i	i
N=C1/C(=C\c2ccc(-c3cccc(C(=O)O)c3)o2)C(=O)N=C2SC=C(c3ccccc3)N12	i	7.1	i	i	i
CCOc1ccc(CNCCN2CCCC2)cc1	i	i	i	i	i
COc1cc(C)ccc1OCCOCCN(C)Cc1ccccc1	i	i	i	-6.5	i
COc1ccc(/C=C2\Oc3cc(OCC(=O)N4CCC(C(=O)O)CC4)ccc3C2=O)c(OC)c1	i	i	i	i	i
Cc1ccc(C(=O)N2CC(=O)Nc3ccc(F)cc3C2c2ccccc2)cc1 (centres undefined)	i	i	i	i	i
O=C(CNC(=O)c1ccc(Cl)cc1Cl)OCC(=O)N1CCCC1=O	i	i	i	i	i
Cn1nc(C(F)(F)F)c(-c2ccc(Br)cc2)c1NC(=O)c1cccnc1	i	i	i	i	i
COCc1ccc(CN2CCC(C(=O)Nc3cccc(-c4cccc(Cl)c4)c3)CC2)o1	i	i	-8.1	i	i
Cc1ccc2nc(C)/c(=N\O)c(C)nc2c1	i	10	i	i	i
O=C(NC1CCCN(Cc2ccc(Cl)cc2)C1)c1c(F)ccc(F)c1F (centres undefined)	i	i	i	i	i
COC(C(=O)Nc1ccnn1C1CCN(Cc2ccc(Cl)s2)CC1)c1ccccc1 (centres undefined)	i	i	i	i	i
O=C(NCc1cccc(C(F)(F)F)c1)c1ccc2c(c1)OCO2	nt	nt	i	nt	i
SMILES	MrgX1 agonist	MrgX1 allo act	RGS4 pot	MrgX1 antagonist	RGS4 block
O=C(Cn1nnc2ccccc21)OCC(=O)c1ccccc1	i	i	i	-6.12	i
CCOC(=O)c1nc(S(C)(=O)=O)ncc1Cl	43	i	i	i	i
CCS(=O)(=O)N1Cc2ccccc2CC1C(=O)N(C)CC(=O)Nc1ccc(F)c(F)c1F (centres undefined)	i	i	i	i	i
O=C(COC(=O)CCC(=O)c1cccs1)NCc1ccccc1	i	i	i	i	i
CC(C)c1ccc(N(CC(=O)NCCSCc2ccco2)S(C)(=O)=O)cc1	i	7.1	i	i	i
CN1CCc2c(sc(NC(=O)c3ccc(S(=O)(=O)N4CCCCCC4)cc3)c2C(N)=O)C1	32	i	i	i	i
Cc1nn(C(=O)Cn2cc([N+](=O)[O-])cn2)c(C)c1Cl	i	i	i	i	i
CCSc1nnc2n(-c3ccc(OC)cc3)c(=O)c3c4c(sc3n12)CCCC4	i	i	i	i	i
Cc1ccc(S(=O)(=O)N2CCN(C)CC2)cc1[N+](=O)[O-]	i	i	i	-4.91	i
COc1cc([N+](=O)[O-])cc(/C=N/NC(=O)c2cc(-c3ccccc3)nc3ccccc23)c1O	i	10	i	i	i
O=C(NC1CC(=O)N(c2ccc(Cl)cc2)C1)N1CCN(C(=O)c2ccco2)CC1 (centres undefined)	i	i	i	i	i
CC(C)(C)c1ccc(CNC(=O)C2CCCN2C(=O)Nc2ccccc2)cc1 (centres undefined)	i	i	i	i	i
CC1=CC=CC2=NC(=O)CC(C)(C(=O)N(CC(=O)NC3CCCC3)c3ccc(F)cc3)N12 (centres undefined)	i	i	i	i	i
O=C(CC(=O)Nc1cccc(Cl)c1Cl)Nc1cccc(Cl)c1Cl	i	i	i	i	i
CC1(C)CC(=O)C(C=Nc2ccccc2Sc2ccccc2)=C(O)C1	i	i	-8.8	i	i
CC1(OC(=O)c2ccco2)C(=O)C=C2C=C(C3CC3)OC=C2C1=O (centres undefined)	i	i	i	-5	i
Cc1ccc(-c2csc3nc(SCC(=O)Nc4ccc(Cl)c(C(=O)O)c4)[nH]c(=O)c23)cc1	i	i	i	i	i
CCCN1CCN(C(=O)Cn2nc(CC)n3c(cc4sccc43)c2=O)CC1	i	i	i	i	i
O=C(CCl)c1ccc2c(c1)CCN2C(=O)C1CC1	33	i	i	i	7.1
COc1cccc(C(=O)C[n+]2ccccc2/C=N/O)c1	i	i	-7.37	i	i
Nc1ccc(/C=C/C(=O)c2ccco2)cc1	49.7	i	i	i	i
Oc1ccc(-n2cnnn2)cc1	i	i	i	i	i
CN(C)S(=O)(=O)c1cccc(-c2nnc(SCC(=O)NCCCCCC(=O)O)n2-c2ccc(F)cc2)c1	i	i	i	i	i
COc1ccc(C(=O)OCCc2sc[n+](CC(=O)c3ccccc3)c2C)cc1	i	i	-11	i	i
CC(=O)N1N=C(c2ccc(Cl)cc2)OC1c1ccc(C(C)C)cc1 (centres undefined)	i	i	-7.88	i	i
SMILES	MrgX1 agonist	MrgX1 allo act	RGS4 pot	MrgX1 antagonist	RGS4 block
Cc1ccc(OC(C)C(=O)N2CC(=O)Nc3ccccc32)cc1 (centres undefined)	i	i	i	i	i
Cc1ccc(-c2nn(-c3ccccc3)cc2C=C2C(=O)CC(C)(C)CC2=O)cc1	i	i	i	i	11
CCn1c(Cc2ccccc2)nnc1SCC(=O)Nc1ccc(C)cc1	i	i	i	i	i
Cc1ccc(NC(=O)CN(C)C(=O)COC(=O)CNS(=O)(=O)c2ccc(Br)cc2Cl)cc1	58.7	i	i	i	i
Cc1ccc(C(=O)N/C(=C\c2ccc(-c3ccc([N+](=O)[O-])cc3)o2)C(=O)NC2CCS(=O)(=O)C2)cc1 (centres undefined)	i	i	i	-4.9	i
COc1cccc(C(=O)Nc2ccc(C(=O)c3ccncc3)cc2)c1	i	7.09	i	i	i
